# In ChEMBL document CHEMBL4513216, “Probing the Open Global Health Chemical Diversity Library for Multistage-Active Starting Points for Next-Generation Antimalarials” (ACS Infect Dis, 2020):
# Test: Toxicity liver stage against HepG2, at 10uM
# Format: cell-based
# Set-up: test concentration 10 uM, cell line HepG2-A16-CD81EGFP
# Settings: human, HepG2-A16-CD81EGFP cells; read-out: INHIBITION
# Summary of the method: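 Uninfected HepG2-A16-CD81EGFP cells, 3 × 10^3 per well, 1536-well, plated on prespotted compound at 10 μM final, parasite-free screening media added to match infected plates; puromycin 10 μM positive, DMSO 0.5% negative; run in parallel with 48 h PbLuc assay at 37 °C, 5% CO2; viability by CellTiter-Glo luminescence, normalized to controls.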
row,Compound,cytotoxicity at 10 µM [%]
1,O=C(NCCSC1CCCC1)c1cc(C2CC2)on1,0.459
2,CN1CCC(CNC(=O)c2cccc(C(F)(F)F)c2)c2ccccc21 (configuration not stated),17.4
3,COC(=O)[C@H]1CN(C(=O)NC(C)C)CCN1C(=O)C1CCCCC1,1.35
4,CCc1ccc(NC(=O)c2cnc(N3CCCC3)nc2C)cc1,0.709
5,CCOC(=O)[C@@H]1[C@@H](c2ccccc2)CN2CCN(S(C)(=O)=O)C[C@H]12,0.227
6,Cn1nc2c(c1NC(=O)c1ccc(Cl)s1)CCC2,-1.51
7,Cc1nccn1-c1ccc(C(=O)NCC(F)(F)F)nn1,-2.35
8,CCN1C[C@H]2CCN(Cc3ccncc3)C(=O)[C@@H]2C1,5.53
9,CCN1C(=O)CCCC12CCCN(C(=O)c1ccsc1)C2 (configuration not stated),-153
10,O=S(=O)(C1CC1)N1CCOC2(CCCN(c3cccc(F)c3)C2)C1 (configuration not stated),8.46
11,COCCO[C@H]1CCN(Cc2ccoc2)[C@H]1Cc1cccnc1,-3.85
12,O=C(NCC1CCCO1)c1nc2c(s1)CCCN2Cc1ccccc1 (configuration not stated),1.84
13,CCCS(=O)(=O)N1CC[C@@H]2[C@@H]1CC(=O)N2Cc1csc(C)n1,-134
14,O=C1CCCN1Cc1ncn2c1CN(C(=O)NC1CCCC1)CCC2,-147
15,COCc1cnc2n1CCN(C(=O)C1=CCCC1)C2C (configuration not stated),2.75
16,CNC(=O)C1Cn2ccnc2C2(CCN(c3ccc(C)nn3)CC2)O1 (configuration not stated),-137
17,O=C1CC(c2ccc(C(=O)O)cc2)c2ncn(-c3ccccc3Cl)c2N1 (configuration not stated),2.03
18,CCOc1ccc(Oc2cc(N)ccn2)cc1,2.9
19,NC(=O)c1nnn(-c2ccc(Br)cc2)n1,6.56
20,O=C(Nc1cc(-c2ccncc2)no1)C1CC1,-4.18
21,COCCc1ncc(CNC2(c3ccc(Cl)cc3)CC2)cn1,-17.3
22,CC(C)NC(=O)C1CCc2nnc(CNC(=O)c3cccnc3)n21 (configuration not stated),6.94
23,Cc1nc(C2CCN(S(=O)(=O)c3ccc4c(c3)CCC4)CC2)n[nH]1,-1.24

row,Compound,cytotoxicity at 10 µM [%]
1,CN(CC(O)C1CC1)C(=O)Nc1cc(F)cc(Br)c1 (configuration not stated),-3.85
2,CC(SCCC(=O)NC(N)=O)c1ccc(F)cc1F (configuration not stated),0.936
3,COc1nc(N2CCN(C(C)=O)CC2)ncc1Br,0.27
4,Cc1sc2ncnc(N3CCCC3Cn3cccn3)c2c1C (configuration not stated),2.62
5,Cc1cc(CC(C)NC(=O)c2n[nH]c3c2CCC3)n[nH]1 (configuration not stated),-144
6,NC(=O)C(NC1CCN(CC2CCCCC2)CC1)c1ccc(F)cc1 (configuration not stated),-5.14
7,CCN1CC(COC(=O)c2ccc(N(C)C)cc2F)CC1=O (configuration not stated),2.38
8,CCN(CC)C(=O)CNC(=O)c1c[nH]c2ccc(OC)cc12,-0.527
9,O=C(Cc1csc(-c2ccoc2)n1)NCCCN1CCCCC1,12.6
10,Cc1nn(C(C)(C)C)c(=O)n1CC(=O)NC(C)(C)C,1.45
11,NC(=O)CC1CCN(C(=O)c2cnc(-c3ccccc3F)s2)CC1,-0.608
12,Cc1cc(N2CCc3c(nc(C(C)C)n3C)C2)nc(N)n1,-6.79
13,COc1cccc(NC(=O)NC(C)c2ccc3c(c2)CC(=O)N3)c1 (configuration not stated),-3.49
14,CC(C)(C)S(=O)(=O)CCNC1CSCCc2ccccc21 (configuration not stated),-2.35
15,OCCNC1CSCCc2ccccc21 (configuration not stated),-1.44
16,CCC(C)(NCc1cccc(NC(C)=O)c1)c1nc(C)cs1 (configuration not stated),-2.27
17,CC(=O)N1CCN(C(=O)NCc2ccccc2Cn2cncn2)CC1,0.0453
18,O=C(CSc1ccc2c(c1)OCCO2)NS(=O)(=O)c1ccccc1Br,-4.62
19,NC(=O)CSc1ccccc1NC(=O)C1CCCC1,-135
20,Cc1nnc2n1CCN(C(=O)c1cn(-c3ccccc3)nn1)C2,-146
21,Cc1nc2cc(O)nn2c(C)c1CCC(=O)N(C)CCC(C)C,-146
22,COC1CCN(C(=O)c2cc(-c3ccc(Cl)cc3)on2)CC1,-0.885
23,CN(C(=O)Cc1ccc2c(c1)OCCO2)C1CCCCC1,2.89

row,Compound,cytotoxicity at 10 µM [%]
1,Fc1ccc(OC2CCN(Cc3nnc(-c4ccco4)o3)CC2)cc1,-2.56
2,O=C(CCNS(=O)(=O)c1cccnc1)N1CCCCC1,-6.13
3,COc1ccc(CNC(=O)CNc2ccccc2OC)cc1,-2.25
4,Cn1ccnc1CCNC(=O)NCCC1CCCCO1 (configuration not stated),-1.94
5,Cc1cc(NCC(=O)N(C)Cc2cccs2)c(C(N)=O)cc1F,0.83
6,O=C(NC1CC1)NC(c1ccc(F)cc1)C1CC1 (configuration not stated),-0.158
7,Cn1ccc(C(=O)N2CCN(Cc3ccccc3F)CC2)cc1=O,-1.44
8,CC(=O)Nc1ccc2nn(C(C)C)cc2c1,-145
9,CCN(C(=O)CN1CCCC1c1ccc(F)cc1)c1ccccc1C (configuration not stated),5.42
10,CC(C)c1cccc(-n2cc(O)c(C(=O)O)n2)c1,-4.49
11,O=C(C(NCc1cccc(F)c1F)c1ccccc1)N1CCOCC1 (configuration not stated),8.61
12,CCC(=O)NC1CCCN(C(=O)Nc2cccc(COC(C)C)c2)C1 (configuration not stated),7.96
13,Cc1cccnc1NC(=O)C1CCN(C(=O)C(C)C)CC1,6.7
14,COc1ccc(Br)cc1CCC(=O)N1CCCC(O)C1 (configuration not stated),5.66
15,Cc1cccnc1C(NC(=O)CNC(=O)c1ccoc1C)C(C)C (configuration not stated),2.45
16,CC(C)CS(=O)(=O)NC(=O)c1ccc2c(c1)ncn2C,-9.94
17,O=S(=O)(Cc1cccc2cccnc12)NC(CO)c1ccco1 (configuration not stated),4.22
18,Cc1cc2c(cc1C)C(NCc1nnc3n1CCCCC3)CCCO2 (configuration not stated),0.873
19,N#Cc1cccnc1NCCNC(=O)N1CCCC(C(F)(F)F)C1 (configuration not stated),-3.76
20,CN(CCN1CCOCC1)C(=O)CCCc1ccccc1,-8.28
21,CC1CCc2n[nH]c(C(=O)NCCc3ccco3)c2C1 (configuration not stated),-6.63
22,CCc1ncc(CN2CCN(c3cc(NC4CC4)nc(N)n3)CC2)cn1,-3.44
23,N[C@H]1CCCN(C(=O)c2cnc(COc3ccccc3)nc2O)C1,1.67

row,Compound,cytotoxicity at 10 µM [%]
1,CCn1c(C2CCCN(Cc3ccnc4ccccc34)C2)nn(C)c1=O (configuration not stated),-5.92
2,CCn1ncnc1CN1CCc2[nH]cnc2C1Cc1ccccc1 (configuration not stated),-4.94
3,CN1CCN(C[C@@H]2CN(Cc3c(Cl)cncc3Cl)C[C@@H]2CO)CC1,-124
4,Cc1cccc(C(C(=O)NCCn2cccc2)N(C)C)c1 (configuration not stated),-9.12
5,CCc1cnc(C)nc1NCCN1CCOCC1,-2.66
6,Cc1ncsc1C(=O)NCc1cc2n(n1)CCN(C(=O)N(C)C)C2,-5.62
7,CCN(Cc1ccncc1)C(=O)c1cn(CC2CCCNC2)nn1 (configuration not stated),5.35
8,CCN(Cc1ccncc1)C(=O)c1cn(CCC2CCCCC2)nn1,10.5
9,CC(=O)N[C@@H]1CN(C(=O)c2cc(C)oc2C)C[C@H]1c1ccc(C)o1,-10.6
10,COc1nccnc1N1CCC2(CC1)C(=O)N(C)c1ccccc12,-4.89
11,O=C(C1CCC1)N1CCN(Cc2cccnc2)[C@H]2CS(=O)(=O)C[C@H]21,1.02
12,CCc1noc(CN(CC)Cc2cc3ccc(F)cc3[nH]c2=O)n1,2.24
13,O=C(Nc1ccc(F)cc1)C1CNCCN1C(=O)CCc1cccnc1 (configuration not stated),2.06
14,COc1ccc(C(=O)O)cc1-c1cccc(C(C)N(C)C)c1 (configuration not stated),-7.13
15,O=C(NCc1ccccn1)c1cc2n(n1)CCNC2,1.19
16,CN1CCN(Cc2nc3c(s2)CCCC3)[C@H]2CS(=O)(=O)C[C@H]21,2.81
17,COc1ccccc1N1CCN(C(=O)Cn2nccc2C)CC1(C)C,11.8
18,O=C(CN1CC(c2ccccc2)CC1=O)N1CCN(c2nccs2)CC1 (configuration not stated),-1.7
19,CCc1ccc(-c2cn(CCSc3ncn[nH]3)nn2)nc1,-0.89
20,CCc1nc(CN(C)Cc2nc(-c3ccccc3Cl)oc2C)no1,-8.83
21,CC(=O)N1CCCC1C(=O)NCCOc1c(C)cccc1C (configuration not stated),-24.1
22,CCc1nc2n(n1)CC(NCc1cc(OC)c3c(c1)OCO3)CC2 (configuration not stated),4.23
23,Cc1csc(CNC(=O)N(C)Cc2ccncc2)n1,-10.8

row,Compound,cytotoxicity at 10 µM [%]
1,Cc1cccc(C)c1OCC(=O)NS(=O)(=O)c1c(C)noc1C,-2.28
2,O=C(c1cc2c(s1)CCC2)N1CCCC1c1noc(C2CC2)n1 (configuration not stated),-8.18
3,Cc1cc(C)c(CNC(=O)NCc2ccc3c(c2)OCCO3)c(=O)[nH]1,-11.6
4,N#CC1(C(=O)N2CCCN(Cc3cscn3)CC2)CCCCC1,-2.54
5,Cc1nc(C)n(CC2CCCCN2Cc2cn3ccccc3n2)n1 (configuration not stated),-4.47
6,COc1ccc(S(=O)(=O)N2CCc3ccc(Cl)cc32)cc1C(=O)O,-11.6
7,COC(=O)C1CCN(c2cc(C)nc(-c3ccncc3)n2)CC1,2.76
8,COc1ccnc(N2CCN(C(=O)Cc3csc(C)n3)CC2)n1,-15.6
9,CCc1ncncc1C(=O)NC1CCc2nc(C)cn2C1 (configuration not stated),-17.3
10,CCN(Cc1ccc2c(c1)OCO2)C(=O)NCc1nc(C)cs1,7.47
11,Cc1cccc(-c2nc(C)nn2CC(=O)N(C)C2CC2)c1,-19.8
12,C/C(=C\c1ccccc1)CN1CCCC(c2nnc3n2CCNCC3)C1 (configuration not stated),6.97
13,CN(C)c1ncc(I)c(C2CCCN2C)n1 (configuration not stated),3.7
14,O=C(c1cccnc1)N1C[C@H]2CN(Cc3cccc(F)c3)C(=O)[C@H]2C1,-78.9
15,Cc1noc(C)c1CNCC1COCc2c(-c3ccsc3)nnn2C1 (configuration not stated),5.74
16,O=C1[C@H]2CN(CC3CCOCC3)C[C@H]2CN1Cc1cccc(F)c1,-118
17,COCCN1C2(CCN(CC3CC3)C2)c2ccccc2S1(=O)=O (configuration not stated),-130
18,O=C(N1CCCC1)N1C[C@@H](OCc2cccnc2)[C@H]2OCCC[C@H]21,4.85
19,COCCN1C(=O)CCC12CCC(NC(=O)c1cc(C)on1)CC2 (configuration not stated),3.94
20,CN(C)C(=O)N1C[C@@H]2CC[C@H]1CN(C1Cc3ccccc3C1)C2,-0.581
